Assay results published in ChEMBL document CHEMBL1914412, “Molecular modeling study and synthesis of novel dicationic flexible triaryl guanidines and imidamides as antiprotozoal agents” (Eur J Med Chem, 2011).

Tests used:
[1] = system: L6; assay: Cytotoxicity against rat L6 cells after 72 hrs by alamar blue staining-based microplate fluorometric analysis; type: cell-based; details: L6, 72 h
[2] = system: Plasmodium falciparum; assay: Antiplasmodial activity against Plasmodium falciparum K1 infected in human red blood cells assessed as [3H]hypoxanthine incorporation after 48 hrs by liquid scintillation counting; type: functional, organism-based
[3] = system: Trypanosoma brucei rhodesiense; assay: Antitrypanosomal activity against Trypanosoma brucei rhodesiense STIB900 after 72 hrs using alamar blue staining by microplate fluorometric analysis; type: functional, organism-based; details: STIB900, 72 h
Summary of the method: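 STIB 900 trypanosome suspension with serial drug dilutions, 37 °C, 5% CO₂, 72 h; Alamar Blue added and incubation continued 2–4 h. Two independent runs, each in duplicate.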

[4] = Selectivity index, ratio of IC50 for Trypanosoma brucei rhodesiense STIB900 to IC50 for Plasmodium falciparum K1; type: functional
[5] = system: Nucleic Acid; assay: Binding affinity to poly(dA-dT) DNA assessed as change in melting temperature at compound/polynucleotide ratio 0.3 in MES10 buffer by spectrophotometry; type: nucleic-acid assay
[6] = Ratio of IC50 for compound to IC50 for pentamidine for rat L6 cells; type: cell-based; details: read-out: Ratio IC50
[7] = system: Plasmodium falciparum; assay: Ratio of IC50 for pentamidine to IC50 for compound for Plasmodium falciparum K1; type: functional

For `N=C(Nc1ccc(Oc2cccc(Oc3ccc(NC(=N)c4ccc(-c5ccccc5)cc4)cc3)c2)cc1)c1ccc(-c2ccccc2)cc1`, the IC50 [1] was 9100 nM, the IC50 [2] was 4700 nM and the IC50 [3] was 82300 nM. It also gave a Ratio IC50 [4] of 17, a ΔTm [5] of 0 °C and a selectivity ratio [6] of 4.3.
`N=C(Nc1ccc(Oc2ccc(Oc3ccc(NC(=N)C4CCCCC4)cc3)cc2)cc1)C1CCCCC1` gave an IC50 [1] of 3100 nM, an IC50 [2] of 259 nM and an IC50 [3] of 427 nM. The Ratio IC50 [4] was 1.6, the ΔTm [5] was 2.1 °C and the selectivity ratio [6] was 1.5.
Work on `N=C(Nc1ccc(Oc2cccc(Oc3ccc(NC(=N)C4CCCCC4)cc3)c2)cc1)C1CCCCC1` yielded an IC50 [1] of 3900 nM, an IC50 [2] of 307 nM and an IC50 [3] of 395 nM. For the same molecule, the Ratio IC50 [4] was 1.3, the ΔTm [5] was 0 °C and the selectivity ratio [6] was 1.9.
In the case of `N=C(Nc1ccc(Oc2ccc(Oc3ccc(NC(=N)c4ccccc4)cc3)cc2)cc1)c1ccccc1`, the IC50 [1] is reported as 2800 nM, the IC50 [2] is reported as 71.5 nM and the IC50 [3] is reported as 863 nM. For the same molecule, the Ratio IC50 [4] was 12.1, the ΔTm [5] was 5 °C and the selectivity ratio [6] was 1.3.
`N=C(N)Nc1ccc(Oc2ccc(Oc3ccc(NC(=N)N)cc3)cc2)cc1` showed an IC50 [1] of 11600 nM, an IC50 [2] of 26.5 nM and an IC50 [3] of 151 nM. The Ratio IC50 [4] was 5.7, the ΔTm [5] was 2.1 °C and the selectivity ratio [6] was 5.5.
`C/N=C(\N)Nc1ccc(Oc2cccc(Oc3ccc(N/C(N)=N/C)cc3)c2)cc1.Cl.Cl` gave an IC50 [1] of 45700 nM, an IC50 [2] of 21.5 nM and an IC50 [3] of 318 nM. It also gave a Ratio IC50 [7] of 2.2, a Ratio IC50 [4] of 14.8 and a ΔTm [5] of 0.1 °C. The selectivity ratio [6] was 22.
For `N=C(Nc1ccc(Oc2ccc(Oc3ccc(NC(=N)c4ccc(-c5ccccc5)cc4)cc3)cc2)cc1)c1ccc(-c2ccccc2)cc1`, the IC50 [1] was > 120000 nM, the IC50 [2] was 63.3 nM and the IC50 [3] was 612 nM. For the same molecule, the Ratio IC50 [4] was 9.6, the ΔTm [5] was 0.1 °C and the selectivity ratio [6] was 60.
`N=C(Nc1ccc(Oc2cccc(Oc3ccc(NC(=N)c4ccccc4)cc3)c2)cc1)c1ccccc1` gave an IC50 [1] of 900 nM, an IC50 [2] of 251 nM and an IC50 [3] of 1040 nM. It also gave a Ratio IC50 [4] of 4.2, a ΔTm [5] of 2 °C and a selectivity ratio [6] of 0.43.
For `CC(C)/N=C(\N)Nc1ccc(Oc2cccc(Oc3ccc(N/C(N)=N/C(C)C)cc3)c2)cc1.Cl.Cl`, the IC50 [1] was 82100 nM, the IC50 [2] was 38.2 nM and the IC50 [3] was 155 nM. For the same molecule, the “Ratio IC50” value [7] was 1.2, the Ratio IC50 [4] was 4.1 and the ΔTm [5] was 0 °C. The selectivity ratio [6] was 39.
For `C/N=C(/N)Nc1ccc(Oc2ccc(Oc3ccc(N/C(N)=N/C)cc3)cc2)cc1.Cl.Cl`, the IC50 [1] was 57300 nM, the IC50 [2] was 14.1 nM and the IC50 [3] was 155 nM. It also gave a Ratio IC50 [7] of 3.3, a Ratio IC50 [4] of 11 and a ΔTm [5] of 0.8 °C. The selectivity ratio [6] was 27.
In the case of `CC(C)/N=C(\N)Nc1ccc(Oc2ccc(Oc3ccc(N/C(N)=N/C(C)C)cc3)cc2)cc1.Cl.Cl`, the IC50 [1] is reported as 19600 nM, the IC50 [2] is reported as 17.2 nM and the IC50 [3] is reported as 160 nM. It also gave a Ratio IC50 [7] of 2.7, a Ratio IC50 [4] of 9.3 and a ΔTm [5] of 0 °C. It also gave a selectivity ratio [6] of 9.3.
`CC(C)(C)c1ccc(C(=N)Nc2ccc(Oc3cccc(Oc4ccc(NC(=N)c5ccc(C(C)(C)C)cc5)cc4)c3)cc2)cc1` gave an IC50 [1] of 81400 nM, an IC50 [2] of 627 nM and an IC50 [3] of 2780 nM. It also gave a Ratio IC50 [4] of 4.4, a ΔTm [5] of 0 °C and a selectivity ratio [6] of 39.
For `CC(C)(C)c1ccc(C(=N)Nc2ccc(Oc3ccc(Oc4ccc(NC(=N)c5ccc(C(C)(C)C)cc5)cc4)cc3)cc2)cc1`, the IC50 [1] was 1500 nM, the IC50 [2] was 60 nM and the IC50 [3] was 400 nM. The Ratio IC50 [4] was 6.7, the ΔTm [5] was 0 °C and the selectivity ratio [6] was 0.71.
Molecule `N=C(N)Nc1ccc(Oc2cccc(Oc3ccc(NC(=N)N)cc3)c2)cc1` has an IC50 [1] of 10600 nM, an IC50 [2] of 27 nM and an IC50 [3] of 171 nM. It also gave a Ratio IC50 [4] of 6.3, a ΔTm [5] of 1.1 °C and a selectivity ratio [6] of 5.
